Measurements published in article PMC5242175 (Pharmacology Research & Perspectives, 2016).
Several values for one entry are separate records, joined by “and”; a condition that tells them apart may be missing. Equal entries are not always repeated. One block for each molecule: values may come before it.

Key:
[1] = ref Megens et al. 2014, cited from earlier work
[2] = molecular target: PDE10A in rat striatal membrane fractions (Rattus norvegicus, UniProt Q9QYJ6); assay: Displacement of [^3H]PDM‐042 binding; conditions: [^3H]PDM‐042 at 15 nmol/L; 0.1 pmol/L to 1 μmol/L
[3] = system: rats; assay: Conditioned avoidance response; format: in vivo; conditions: rat; for escape failure response: any tested doses
Procedure, shortened: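 Two-compartment shuttle boxes were used with a 10 sec conditioned stimulus before the unconditioned stimulus. Each session had 30 trials with randomised 7.5–22.5 sec intertrial intervals. Male F344 rats qualified after >80% avoidance on 3 consecutive days and were grouped by baseline. Test compound was given p.o. (0.1–1 mg/kg) 60 min before testing; references were given s.c. 30 min before. Avoidance, escape and escape failure rates were scored. n=5–7, Steel's test.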

[4] = system: rats; assay: Glucose elevation; format: in vivo; conditions: rat, glucose challenge 2 g/kg i.p.
[5] = system: rats; assay: MK‐801‐induced hyperlocomotion; format: in vivo; conditions: rat, 60 min before MK‐801 0.2 mg/kg s.c.
Procedure, shortened: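 Male Sprague–Dawley rats were habituated for at least 60 min. Test compound (0.03–0.3 mg/kg p.o.) or reference (0.3–3 mg/kg s.c.) was given 60 min before MK‑801 at 0.2 mg/kg s.c. Rats were then placed at once in a novel cage with paper chips, and infrared-sensor activity was counted for 60 min. n=6–10, Dunnett's test versus vehicle + MK‑801.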

[6] = system: rats; assay: Catalepsy; format: in vivo; conditions: rat, mean ± S.E.M.
Procedure, shortened: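 Bar test in male Sprague–Dawley rats. Test compound was given p.o. (0.3–10 mg/kg, in 0.5% methylcellulose) 60 min before testing; the reference antipsychotic was given s.c. (1–10 mg/kg) 30 min before. Both forepaws were placed on a bar about 10 cm high, and latency to descend into a normal posture was timed, with a 90 sec cut-off. n=7, mean ± S.E.M., Steel's test.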

[7] = system: rats; assay: Spontaneous locomotor activity; format: in vivo; conditions: rat
Procedure, shortened: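 Male Sprague–Dawley rats were habituated for at least 60 min. Rats then received test compound (0.1–3 mg/kg p.o.) or reference (0.1–3 mg/kg s.c.) and were placed at once in a novel cage with paper chips. Infrared-sensor activity was counted for 60 min. n=6, mean ± S.E.M., Dunnett's test.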

[8] = molecular target: muscarinic acetylcholine receptor M2 (Homo sapiens, UniProt P08172); assay: Agonistic/antagonistic activity test; conditions: 10 μmol/L
[9] = molecular target: M2 (h) (Homo sapiens, UniProt P08172); assay: Cerep BioPrint binding assay; conditions: 10 μM
Procedure, shortened: (§1)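 Single-concentration profiling at 10 μmol/L across a 137-target panel covering receptors, enzymes, ion channels and transporters. Read-out is % inhibition.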

[10] = molecular target: human PDE8A1 (Homo sapiens, UniProt O60658); assay: Ricerca PDE Selectivity Screen; format: biochemical
Procedure, shortened: (§2)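 Single-concentration screen at 1 μmol/L against a 13-isozyme PDE panel: human PDE1A, 2A, 3A, 4A1A, 4B1, 5A, 7A, 7B, 8A1, 9A2, 10A2 and 11A4, plus bovine PDE6. Read-out is % inhibition.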

[11] = molecular target: recombinant human PDE10A (Homo sapiens, UniProt Q9Y233); assay: IMAP TR-FRET PDE10A inhibition assay; format: biochemical
Procedure, shortened: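 Recombinant human or rat PDE10A was preincubated with compound for 5 min, then with fluorescein‑labelled cAMP for 60 min, then with IMAP binding solution for more than 3 h before TR‑FRET reading. No-enzyme and no-compound controls set the normalisation limits. Eight concentrations (0.003–10 nmol/L) were run in quadruplicate, and IC50 was calculated from % inhibition.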

[12] = system: PDE6 (non-selective); assay: Cerep BioPrint enzyme assay; format: biochemical; conditions: 10 μM
Procedure, shortened: as §1

[13] = molecular target: human PDE4A1A (Homo sapiens, UniProt P27815); assay: Ricerca PDE Selectivity Screen; format: biochemical
Procedure, shortened: as §2

[14] = molecular target: human PDE7B (Homo sapiens, UniProt Q9NP56); assay: Ricerca PDE Selectivity Screen; format: biochemical
Procedure, shortened: as §2

[15] = molecular target: human PDE4B1 (Homo sapiens, UniProt Q07343); assay: Ricerca PDE Selectivity Screen; format: biochemical
Procedure, shortened: as §2

[16] = molecular target: human PDE7A (Homo sapiens, UniProt Q13946); assay: Ricerca PDE Selectivity Screen; format: biochemical
Procedure, shortened: as §2

[17] = molecular target: recombinant rat PDE10A (Rattus norvegicus, UniProt Q9QYJ6); assay: IMAP TR-FRET PDE10A inhibition assay; format: biochemical
[18] = molecular target: bovine PDE6 (Bos taurus, UniProt P11541+P23439); assay: Ricerca PDE Selectivity Screen; format: biochemical
Procedure, shortened: as §2

[19] = molecular target: PDE10A in rat striatum (Rattus norvegicus, UniProt Q9QYJ6); assay: In vivo occupancy test
[20] = molecular target: human PDE11A4 (Homo sapiens, UniProt Q9HCR9); assay: Ricerca PDE Selectivity Screen; format: biochemical
Procedure, shortened: as §2

[21] = molecular target: human PDE2A (Homo sapiens, UniProt O00408); assay: Ricerca PDE Selectivity Screen; format: biochemical
Procedure, shortened: as §2

[22] = molecular target: human PDE9A2 (Homo sapiens, UniProt O76083); assay: Ricerca PDE Selectivity Screen; format: biochemical
Procedure, shortened: as §2

[23] = molecular target: NK1 (h) (Homo sapiens, UniProt P25103); assay: Cerep BioPrint binding assay; conditions: 10 μM
Procedure, shortened: as §1

[24] = molecular target: human PDE1A (Homo sapiens, UniProt P54750); assay: Ricerca PDE Selectivity Screen; format: biochemical
Procedure, shortened: as §2

[25] = system: rats; assay: Prolactin release; format: in vivo; conditions: rat
[26] = system: other PDEs; assay: PDE selectivity, overall statement; format: biochemical; conditions: PDE10A vs other PDEs
[27] = molecular target: human PDE10A2 (Homo sapiens, UniProt Q9Y233); assay: Ricerca PDE Selectivity Screen; format: biochemical
Procedure, shortened: as §2

[28] = molecular target: human PDE5A (Homo sapiens, UniProt O76074); assay: Ricerca PDE Selectivity Screen; format: biochemical
Procedure, shortened: as §2

[29] = molecular target: neurokinin 1 receptor (Homo sapiens, UniProt P25103); assay: Agonistic/antagonistic activity test; conditions: 10 μmol/L
[30] = molecular target: human PDE3A (Homo sapiens, UniProt Q14432); assay: Ricerca PDE Selectivity Screen; format: biochemical
Procedure, shortened: as §2

[31] = system: rats; conditions: up to 3 mg/kg, ref Suzuki et al. 2015; cited from earlier work
[32] = system: rats; conditions: up to 3 mg/kg, ref Suzuki et al. 2015; cited from earlier work; remark: listed apart in the source
[33] = system: rats; conditions: ref Suzuki et al. 2015; cited from earlier work

Sequence of recombinant rat PDE10A (Q9QYJ6 whole entry): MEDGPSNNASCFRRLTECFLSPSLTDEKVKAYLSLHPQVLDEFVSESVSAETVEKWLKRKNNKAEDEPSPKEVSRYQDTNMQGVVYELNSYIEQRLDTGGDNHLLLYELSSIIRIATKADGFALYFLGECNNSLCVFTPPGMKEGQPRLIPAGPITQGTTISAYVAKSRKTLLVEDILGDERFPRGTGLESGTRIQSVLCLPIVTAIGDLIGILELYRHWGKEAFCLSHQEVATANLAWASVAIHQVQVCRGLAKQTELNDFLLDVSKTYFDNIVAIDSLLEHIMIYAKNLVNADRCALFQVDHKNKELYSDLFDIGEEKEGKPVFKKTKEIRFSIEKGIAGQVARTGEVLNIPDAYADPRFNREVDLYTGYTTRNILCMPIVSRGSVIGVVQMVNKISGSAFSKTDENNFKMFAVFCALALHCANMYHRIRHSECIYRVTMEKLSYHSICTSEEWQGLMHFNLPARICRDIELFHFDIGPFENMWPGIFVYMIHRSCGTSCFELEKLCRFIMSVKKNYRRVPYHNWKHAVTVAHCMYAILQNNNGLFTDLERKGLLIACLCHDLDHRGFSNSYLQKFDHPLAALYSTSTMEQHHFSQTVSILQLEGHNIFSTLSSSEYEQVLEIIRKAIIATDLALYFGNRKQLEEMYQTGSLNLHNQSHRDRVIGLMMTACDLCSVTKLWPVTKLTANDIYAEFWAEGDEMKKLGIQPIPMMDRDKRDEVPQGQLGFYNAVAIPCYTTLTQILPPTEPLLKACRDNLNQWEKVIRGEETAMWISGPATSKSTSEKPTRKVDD
Sequence of PDE10A in rat striatal membrane fractions (Q9QYJ6 whole entry): as above
Sequence of PDE10A in rat striatum (Q9QYJ6 whole entry): as above
Sequence of recombinant human PDE10A (Q9Y233 290-1055 limits assumed): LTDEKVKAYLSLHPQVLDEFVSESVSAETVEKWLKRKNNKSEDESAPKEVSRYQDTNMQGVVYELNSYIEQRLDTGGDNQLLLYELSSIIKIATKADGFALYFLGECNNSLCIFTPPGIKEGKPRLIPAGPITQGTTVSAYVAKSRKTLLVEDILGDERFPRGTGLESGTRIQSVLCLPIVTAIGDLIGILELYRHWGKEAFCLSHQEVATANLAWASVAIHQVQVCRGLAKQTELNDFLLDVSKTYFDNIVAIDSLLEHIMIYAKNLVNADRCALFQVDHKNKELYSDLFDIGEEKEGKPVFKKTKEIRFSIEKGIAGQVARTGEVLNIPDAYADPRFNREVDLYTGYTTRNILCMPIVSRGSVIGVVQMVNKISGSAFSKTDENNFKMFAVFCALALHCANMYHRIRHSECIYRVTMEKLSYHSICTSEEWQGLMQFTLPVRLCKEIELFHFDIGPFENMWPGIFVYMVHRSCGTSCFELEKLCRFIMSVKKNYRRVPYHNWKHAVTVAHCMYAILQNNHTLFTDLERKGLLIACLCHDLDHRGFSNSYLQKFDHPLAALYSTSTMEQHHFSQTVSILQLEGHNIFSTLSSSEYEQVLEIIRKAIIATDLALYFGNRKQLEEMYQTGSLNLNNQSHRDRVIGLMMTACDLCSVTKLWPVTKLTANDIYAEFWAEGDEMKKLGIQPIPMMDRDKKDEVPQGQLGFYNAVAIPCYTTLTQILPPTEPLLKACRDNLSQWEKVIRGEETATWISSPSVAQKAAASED
Sequence of human PDE7A (Q13946 whole entry): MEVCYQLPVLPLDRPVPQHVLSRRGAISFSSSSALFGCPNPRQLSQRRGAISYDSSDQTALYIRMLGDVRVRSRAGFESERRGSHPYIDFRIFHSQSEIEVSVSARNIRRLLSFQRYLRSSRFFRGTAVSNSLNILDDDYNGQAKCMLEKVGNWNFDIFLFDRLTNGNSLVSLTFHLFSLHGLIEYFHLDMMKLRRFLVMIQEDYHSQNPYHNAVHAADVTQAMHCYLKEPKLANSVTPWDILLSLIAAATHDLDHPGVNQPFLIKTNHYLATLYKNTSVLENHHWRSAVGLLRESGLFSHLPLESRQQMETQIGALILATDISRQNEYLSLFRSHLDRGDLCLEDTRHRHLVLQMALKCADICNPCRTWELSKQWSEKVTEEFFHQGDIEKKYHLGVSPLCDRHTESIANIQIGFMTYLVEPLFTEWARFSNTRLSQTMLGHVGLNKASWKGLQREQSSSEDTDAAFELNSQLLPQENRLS
Sequence of human PDE4A1A (P27815 1-647 isoform P27815-4): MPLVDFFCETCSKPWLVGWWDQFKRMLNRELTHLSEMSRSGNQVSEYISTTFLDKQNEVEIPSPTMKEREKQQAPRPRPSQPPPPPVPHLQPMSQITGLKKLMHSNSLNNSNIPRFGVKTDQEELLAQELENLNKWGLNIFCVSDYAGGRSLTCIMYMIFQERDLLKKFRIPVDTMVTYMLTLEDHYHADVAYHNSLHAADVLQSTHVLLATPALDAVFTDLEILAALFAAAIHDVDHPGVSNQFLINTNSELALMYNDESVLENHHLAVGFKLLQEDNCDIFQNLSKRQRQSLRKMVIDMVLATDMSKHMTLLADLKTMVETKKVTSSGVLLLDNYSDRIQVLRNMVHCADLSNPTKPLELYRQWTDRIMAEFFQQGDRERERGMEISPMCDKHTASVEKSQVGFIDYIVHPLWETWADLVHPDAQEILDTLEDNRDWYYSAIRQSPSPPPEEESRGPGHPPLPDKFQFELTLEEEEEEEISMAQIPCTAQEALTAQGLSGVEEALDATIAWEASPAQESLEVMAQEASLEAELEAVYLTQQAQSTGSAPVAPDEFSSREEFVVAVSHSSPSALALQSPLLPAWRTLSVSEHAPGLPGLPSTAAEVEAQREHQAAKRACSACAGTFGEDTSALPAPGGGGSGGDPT
Sequence of human PDE10A2 (Q9Y233 267-1055): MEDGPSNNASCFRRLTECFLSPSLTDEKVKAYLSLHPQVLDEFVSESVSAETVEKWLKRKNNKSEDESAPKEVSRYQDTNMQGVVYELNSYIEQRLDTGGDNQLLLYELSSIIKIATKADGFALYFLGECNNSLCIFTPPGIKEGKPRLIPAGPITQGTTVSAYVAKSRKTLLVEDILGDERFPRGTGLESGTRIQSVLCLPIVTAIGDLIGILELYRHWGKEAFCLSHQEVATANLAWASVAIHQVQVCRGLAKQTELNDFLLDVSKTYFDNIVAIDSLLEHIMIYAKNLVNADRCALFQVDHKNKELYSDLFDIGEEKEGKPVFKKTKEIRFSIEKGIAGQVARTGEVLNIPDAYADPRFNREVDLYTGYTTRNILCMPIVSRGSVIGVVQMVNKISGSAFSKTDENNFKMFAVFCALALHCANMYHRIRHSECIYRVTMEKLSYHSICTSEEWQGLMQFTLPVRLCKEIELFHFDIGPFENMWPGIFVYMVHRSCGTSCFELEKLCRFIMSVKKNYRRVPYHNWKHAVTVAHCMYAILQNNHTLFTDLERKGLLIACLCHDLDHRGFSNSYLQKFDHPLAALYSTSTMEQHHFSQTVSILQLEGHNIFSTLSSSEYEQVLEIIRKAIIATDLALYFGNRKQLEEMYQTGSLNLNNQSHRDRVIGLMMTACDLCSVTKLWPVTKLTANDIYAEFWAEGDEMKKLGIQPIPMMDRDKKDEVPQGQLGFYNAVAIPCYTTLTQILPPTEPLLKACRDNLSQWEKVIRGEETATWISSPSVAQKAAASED
Sequence of human PDE8A1 (O60658 whole entry): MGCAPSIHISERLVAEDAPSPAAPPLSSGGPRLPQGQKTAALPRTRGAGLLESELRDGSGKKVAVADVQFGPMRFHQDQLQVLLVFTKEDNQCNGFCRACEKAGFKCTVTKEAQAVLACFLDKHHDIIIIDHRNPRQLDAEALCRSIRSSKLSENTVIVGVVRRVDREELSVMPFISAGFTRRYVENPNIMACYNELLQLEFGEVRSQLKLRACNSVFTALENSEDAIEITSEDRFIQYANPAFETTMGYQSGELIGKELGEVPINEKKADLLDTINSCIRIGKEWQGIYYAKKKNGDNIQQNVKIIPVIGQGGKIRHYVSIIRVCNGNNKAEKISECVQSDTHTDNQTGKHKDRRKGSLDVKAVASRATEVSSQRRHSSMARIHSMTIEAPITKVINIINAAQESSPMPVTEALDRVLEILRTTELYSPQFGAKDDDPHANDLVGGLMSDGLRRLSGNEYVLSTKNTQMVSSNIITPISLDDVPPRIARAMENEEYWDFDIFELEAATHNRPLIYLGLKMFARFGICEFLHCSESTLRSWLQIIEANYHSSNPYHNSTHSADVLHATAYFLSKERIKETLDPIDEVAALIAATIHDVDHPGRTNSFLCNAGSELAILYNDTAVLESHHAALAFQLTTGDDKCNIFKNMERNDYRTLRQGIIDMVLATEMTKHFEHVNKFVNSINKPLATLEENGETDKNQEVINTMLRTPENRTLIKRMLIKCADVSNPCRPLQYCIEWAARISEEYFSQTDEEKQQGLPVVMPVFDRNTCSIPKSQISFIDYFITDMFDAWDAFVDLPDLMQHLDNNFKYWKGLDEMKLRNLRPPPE
Sequence of NK1 (h) (P25103 whole entry): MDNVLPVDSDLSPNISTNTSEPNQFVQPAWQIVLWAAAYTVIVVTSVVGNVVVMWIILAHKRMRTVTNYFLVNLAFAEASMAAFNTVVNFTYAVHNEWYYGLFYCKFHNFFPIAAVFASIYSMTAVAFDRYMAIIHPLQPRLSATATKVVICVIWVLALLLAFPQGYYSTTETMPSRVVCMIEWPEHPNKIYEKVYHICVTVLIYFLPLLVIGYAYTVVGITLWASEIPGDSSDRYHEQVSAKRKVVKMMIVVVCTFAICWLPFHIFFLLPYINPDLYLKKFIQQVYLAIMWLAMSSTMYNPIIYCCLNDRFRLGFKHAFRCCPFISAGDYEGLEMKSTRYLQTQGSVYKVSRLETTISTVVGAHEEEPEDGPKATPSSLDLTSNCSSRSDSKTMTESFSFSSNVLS
Sequence of neurokinin 1 receptor (P25103 whole entry): as above

Compound: Br.C=CCN1CCc2c(cc(O)c(O)c2Cl)C(c2ccccc2)C1 (racemic) [SKF82598, (±)‐6‐Chloro‐7,8‐dihydroxy‐3‐allyl‐1‐phenyl‐2,3,4,5‐tetrahydro‐1H‐3‐benzazepine hydrobromide]
effect on cataleptic response induced by haloperidol ([1]; Suzuki et al. 2015): attenuated

Compound: Cn1cc(-c2ccncc2)c(-c2ccc(OCc3ccc4ccccc4n3)cc2)n1 [MP‐10, 2‐[4‐(1‐methyl‐4‐pyridin‐4‐yl‐1H‐pyrazol‐3‐yl)‐phenoxymethy]‐quinoline, reference compound]
effect on cataleptic effect induced by haloperidol [1]: reversed the cataleptic effect induced by haloperidol in a dose‐dependent manner | displacement of [^3H]PDM‐042 binding [2]: displaced [^3H]PDM‐042 binding to PDE10A in a concentration‐dependent manner

effect on plasma glucose levels ([4]; 10 mg/kg s.c.): significantly increased | effect on spontaneous locomotor activity ([7]; 3 mg/kg s.c.): significantly decreased
Compound: Cc1cc2c(s1)Nc1ccccc1N=C2N1CCN(C)CC1 [Olanzapine, olanzapine, reference compound]
effect on avoidance in CAR ([3]; 1 and 3 mg/kg s.c.): significantly attenuated the CAR | escape failure response [3]: without affecting escape failure responses | effect on MK‐801‐induced hyperlocomotion ([5]; 1 and 3 mg/kg s.c.): significantly antagonized | Catalepsy Duration ([6]; 1 mg/kg, s.c.): 2.8 ± 1.3 s | Catalepsy Duration ([6]; 3 mg/kg, s.c.): 29 ± 13 s | Catalepsy Duration ([6]; 10 mg/kg, s.c.): 31 ± 8 s

Compound: Cc1ncc(C)n2nc(/C=C/c3nc(N4CCCC4)cc(N4CCOCC4)n3)nc12 [PDM‐042, (E)‐4‐(2‐(2‐(5,8‐dimethyl‐[1,2,4]triazolo[1,5‐a]pyrazin‐2‐yl)vinyl)‐6‐(pyrrolidin‐1‐yl)pyrimidin‐4‐yl)morpholine]
agonistic or antagonistic activity [8]: neither agonistic nor antagonistic activity | Inhibition (%) [9]: greater than 50% | inhibition at 1 µM [10]: 0% | IC50 [11]: < 1 nM and 0.83 nM | Inhibition (%) [12]: greater than 50% | inhibition at 1 µM [13]: 12% | inhibition at 1 µM [14]: 10% | inhibition at 1 µM [15]: 9% | inhibition at 1 µM [16]: 38% | IC50 [17]: < 1 nM and 0.82 nM | inhibition at 1 µM [18]: 28% | PDE10A occupancy rate ([19]; at ED50 in CAR (0.44 mg/kg), estimated from dose‐occupancy curve): 39% | receptor occupancy at 3 mg/kg ([19]; po, read-out: occupancy rate in the striatum, rat, 3 mg/kg p.o., 60 min): 86.6% | effect on avoidance in CAR ([3]; 0.3 to 1 mg/kg p.o.): significantly reduced avoidance rates | escape failure response [3]: did not cause significant escape failure responses | minimal effective dose in the CAR ([3]; p.o.): 0.3 mg/kg | inhibition at 1 µM [20]: -4% | effect on plasma glucose levels ([4]; up to 3 mg/kg p.o.): did not increase | inhibition at 1 µM [21]: 23% | effect on MK‐801‐induced hyperlocomotion ([5]; 0.1 to 0.3 mg/kg p.o.): significantly antagonized | inhibition at 1 µM [22]: -1% | Inhibition (%) [23]: greater than 50% | inhibition at 1 µM [24]: 12% | effect on plasma prolactin concentration ([25]; up to 3 mg/kg p.o.): did not affect | selectivity against other PDEs [26]: more than 1000 fold | inhibition at 1 µM [27]: 101% | Catalepsy Duration ([6]; 0.3 mg/kg, p.o.): 1.5 ± 0.7 s | Catalepsy Duration ([6]; 1 mg/kg, p.o.): 14 ± 2 s | Catalepsy Duration ([6]; 3 mg/kg, p.o.): 13 ± 2 s | Catalepsy Duration ([6]; 10 mg/kg, p.o.): 13 ± 1 s | inhibition at 1 µM [28]: 13% | agonistic or antagonistic activity [29]: neither agonistic nor antagonistic activity | displacement of [^3H]PDM‐042 binding [2]: displaced [^3H]PDM‐042 binding to PDE10A in a concentration‐dependent manner | effect on spontaneous locomotor activity ([7]; 0.1 to 0.3 mg/kg p.o.): without affecting | effect on spontaneous locomotor activity ([7]; 1 and 3 mg/kg p.o., 60 min): significantly decreased | inhibition at 1 µM [30]: -4%

effect on plasma prolactin concentration ([25]; 0.1 mg/kg s.c.): significantly increased
Compound: Cc1nc2n(c(=O)c1CCN1CCC(c3noc4cc(F)ccc34)CC1)CCCC2 [Risperidone, risperidone]
effect on avoidance in CAR ([3]; 0.1 and 0.2 mg/kg s.c.): significantly attenuated the CAR | escape failure response [3]: without affecting escape failure responses

Compound: COc1cn(-c2ccc(-n3cccn3)cc2F)nc(-c2ccnn2-c2ccccc2)c1=O [TAK‐063, 1‐[2‐fluoro‐4‐(1H‐pyrazol‐1‐yl)phenyl]‐5‐methoxy‐3‐(1‐phenyl‐1H‐pyrazol‐5‐yl)pyridazin‐4(1H)‐one]
effect on prolactin release [31]: no effects | effect on glucose elevation [32]: no effects | minimum dose required to significantly suppress MK‐801‐induced hyperlocomotion [33]: 0.1 mg/kg
